Data on 5 compounds can be found in ChEMBL document CHEMBL2390935, “Synthesis and pharmacological properties of a new hydrophilic and orally bioavailable 5-HT4 antagonist” (Eur J Med Chem, 2013).

For series [1], the system named is Rattus norvegicus. The series is described as follows: Oral bioavailability in Sprague-Dawley rat assessed as 2-[4-[[4-(3,4-dihydro-2H-[1,3]oxazino[3,2-a]indole-10-carbonyloxymethyl)-1-piperidinyl]methyl]phenyl]-2-methylpropanoic acid level at 10 mg/kg by LC-MS/MS analysis. Type of series: ADME, organism-based. Conditions: in vivo. A digest of the protocol:
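Rats given 10 mg/kg orally and, for the free acid, 1 mg/kg i.v. Free-acid plasma levels measured by LC-MS at timed points. AUC by linear trapezoidal rule, extrapolated to infinity. F = (AUC p.o./dose p.o.)/(AUC i.v./dose i.v.), reported as %.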

The test system of series [2] is Rattus norvegicus. The experiment in a line: Elimination half life in Sprague-Dawley rat assessed as 2-[4-[[4-(3,4-dihydro-2H-[1,3]oxazino[3,2-a]indole-10-carbonyloxymethyl)-1-piperidinyl]methyl]phenyl]-2-methylpropanoic acid level at 10 mg/kg, po by LC-MS/MS analysis. Type of series: ADME, organism-based. Details: dose 10 mg/kg, route oral. Conditions: in vivo. A digest of the protocol:
(§1)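 Male Sprague-Dawley rats, 10 mg/kg p.o. in 10% ethanol/water or 2% β-cyclodextrin (1.0 mg/ml), n = 2–3. Tail-vein and terminal cardiac blood taken under isoflurane at 5 min–24 h. Plasma acidified and acetonitrile-precipitated, then the free acid measured by LC-MS MRM (LOQ 0.5 ng/ml). Non-compartmental analysis per animal, averaged. T1/2 from the terminal log-linear regression; Cmax and Tmax read directly.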

Series [3] has as its system Rattus norvegicus. The experiment in a line: Tmax in Sprague-Dawley rat assessed as 2-[4-[[4-(3,4-dihydro-2H-[1,3]oxazino[3,2-a]indole-10-carbonyloxymethyl)-1-piperidinyl]methyl]phenyl]-2-methylpropanoic acid level at 10 mg/kg, po by LC-MS/MS analysis. The class given is ADME, organism-based. Details: dose 10 mg/kg, route oral. Conditions: in vivo. A digest of the protocol:
as §1

The test system of series [4] is Rattus norvegicus. The series is described as follows: Cmax in Sprague-Dawley rat assessed as 2-[4-[[4-(3,4-dihydro-2H-[1,3]oxazino[3,2-a]indole-10-carbonyloxymethyl)-1-piperidinyl]methyl]phenyl]-2-methylpropanoic acid level at 10 mg/kg, po by LC-MS/MS analysis. More on the design: dose 10 mg/kg, route oral. Conditions: in vivo. The class given is ADME, organism-based. A digest of the protocol: as §1

Series [5] relates to Rattus norvegicus. The experiment in a line: AUC in Sprague-Dawley rat assessed as 2-[4-[[4-(3,4-dihydro-2H-[1,3]oxazino[3,2-a]indole-10-carbonyloxymethyl)-1-piperidinyl]methyl]phenyl]-2-methylpropanoic acid level at 10 mg/kg, po by LC-MS/MS analysis. Type of series: ADME, organism-based, Plasma. More on the design: dose 10 mg/kg, route oral. Conditions: in vivo. The procedure, abridged:
as §1

Series [6] in a line: 1-octanol-PBS partition coefficient, log D of the compound at pH 7.4 by shake-flask method. Type of series: physicochemical.
The target of series [7] is T1, 5-hydroxytryptamine receptor 4 (Homo sapiens, UniProt Q13639). The series is described as follows: Displacement of [3H]GR113808 from human 5-HT4B receptor expressed in HEK293 cells after 1 hr by liquid scintillation counting analysis. The class given is cell-based. A digest of the protocol: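 Competitive binding with 0.3 nM [3H]GR113808 on membranes from HEK293 cells stably expressing human 5-HT4(b).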

The target in series [8] is T1, 5-hydroxytryptamine receptor 4. The series is described as follows: Antagonist activity at human 5-HT4B receptor expressed in HEK293 cells assessed as inhibition of 5-HT-stimulated adenylyl cyclase activity after 20 mins. The class given is functional, cell-based. The procedure, abridged:
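Membranes from HEK293 cells stably expressing human 5-HT4(b). Adenylyl cyclase activity stimulated by 1 µM 5-HT. Inhibition measured across a concentration range of test compound.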

A short description of series [9]: Metabolic stability in human liver microsomes assessed as compound remaining at 2 uM after 60 mins by LC-MS analysis. The class given is ADME, Microsome. Conditions: read-out: Stability. A digest of the protocol: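 Pooled human liver microsomes (30 donors) at 0.5 mg protein/ml, 2 µM substrate, 1% DMSO, 1 mM NADPH plus 1 mM UDPGA, 37 °C. Cofactor-free parallel incubations run. Samples taken at 0, 10, 30 and 60 min and quenched with ice-cold acetonitrile. Disappearance judged by LC-MS peak area against the 0 min sample without cofactors.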
For orientation: Microsomes from liver hold many membrane-bound enzymes, among them those of drug oxidation.

Series [10] is described as follows: Oral bioavailability in Sprague-Dawley rat at 10 mg/kg by LC-MS/MS analysis. The class given is ADME, organism-based. Conditions: in vivo. A digest of the protocol: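 Male Sprague-Dawley rats dosed 10 mg/kg p.o. and 1 mg/kg i.v. Plasma free acid measured by LC-MS/MS at timed samples up to 24 h. Non-compartmental AUC (trapezoidal, extrapolated to infinity). F = (AUC p.o./dose p.o.)/(AUC i.v./dose i.v.), expressed in %.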

Series [11] is described as follows: Elimination half life in Sprague-Dawley rat at 10 mg/kg, po by LC-MS/MS analysis. Conditions: in vivo, read-out: beta t1/2. Details: dose 10 mg/kg, route oral. Type of series: ADME, organism-based. The procedure, abridged:
(§2)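 Male Sprague-Dawley rats (n = 3 per compound, n = 2 for the medoxomil prodrug) given 10 mg/kg p.o., in 10% ethanol in water or in 2% β-cyclodextrin (1.0 mg/ml). Tail-vein and terminal blood taken to 24 h. Plasma acidified and acetonitrile-precipitated. Free acid quantified by UPLC-ESI MRM MS. Non-compartmental analysis for each animal, then averaged; AUC by linear trapezoidal rule extrapolated to infinity; Cmax and Tmax read directly; T1/2 from terminal slope.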

A short description of series [12]: Tmax in Sprague-Dawley rat at 10 mg/kg, po by LC-MS/MS analysis. Conditions: in vivo. Type of series: ADME, organism-based. More on the design: dose 10 mg/kg, route oral. The procedure, abridged: as §2
A short description of series [13]: Cmax in Sprague-Dawley rat at 10 mg/kg, po by LC-MS/MS analysis. Type of series: ADME, organism-based. Details: dose 10 mg/kg, route oral. Conditions: in vivo. The procedure, abridged: as §2
The test system of series [14] is Rattus norvegicus. The series is described as follows: AUC in Sprague-Dawley rat at 10 mg/kg, po by LC-MS/MS analysis. Type of series: ADME, organism-based, Plasma. More on the design: dose 10 mg/kg, route oral. Conditions: in vivo. A digest of the protocol: as §2
Series [15] deals with Voltage-gated inwardly rectifying potassium channel KCNH2 (Homo sapiens, UniProt Q12809). The series is described as follows: Inhibition of human ERG expressed in HEK293 cells by whole-cell patch-clamp technique. The class given is cell-based. The procedure, abridged: (§3)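 Whole-cell patch clamp on isolated hERG-expressing cells superfused with HB-PSS, one cell per coverslip, holding potential -80 mV. Peak tail current averaged over 5–10 pulses. Baseline taken before exposure; ascending concentrations applied to steady state without washout, at least 3 cells per concentration. Residual current corrected for time-matched vehicle rundown. IC50 from a Hill-type fit. Terfenadine 50 nM served as positive control.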
(In general: Patch clamp records ionic current or voltage across a cell membrane.)

For another series, the target named is hERG (KCNH2) (Homo sapiens, UniProt Q12809). The series is described as follows: Inhibition of human ERG expressed in HEK293 cells at 100 uM by whole-cell patch-clamp technique relative to control. Type of series: cell-based. Conditions: HEK293 cells expressing human ERG. A digest of the protocol:
as §3

Some results are limits rather than exact numbers.

One may read the Tmax as the time from dosing to the highest level. The Cmax is the maximum level reached in the sampled fluid or tissue. Usually AUC stands for concentration integrated over time. By logD is commonly meant lipophilicity at a set pH, counting ionised and neutral species. The low end stands for a more hydrophilic compound, the high end for a more lipophilic compound. By Ki is commonly meant the dissociation constant of the complex between target and ligand, obtained from inhibition or displacement. High values mean weaker binding, low ones tighter binding. In general, pKb refers to −log10 of the Kb, conventionally taken in molar units. A word on the bioavailability: it is the share of a dose that reaches the circulation, judged against a reference dose that is usually intravenous. Low readings indicate poor availability, high ones good availability. In general, IC50 refers to the concentration at which inhibition is half-maximal. A word on the inhibition: it is the change of the read-out against control, counted positive when it falls. A high value points to a response far below the control.

T1 sequence (Q13639 whole entry): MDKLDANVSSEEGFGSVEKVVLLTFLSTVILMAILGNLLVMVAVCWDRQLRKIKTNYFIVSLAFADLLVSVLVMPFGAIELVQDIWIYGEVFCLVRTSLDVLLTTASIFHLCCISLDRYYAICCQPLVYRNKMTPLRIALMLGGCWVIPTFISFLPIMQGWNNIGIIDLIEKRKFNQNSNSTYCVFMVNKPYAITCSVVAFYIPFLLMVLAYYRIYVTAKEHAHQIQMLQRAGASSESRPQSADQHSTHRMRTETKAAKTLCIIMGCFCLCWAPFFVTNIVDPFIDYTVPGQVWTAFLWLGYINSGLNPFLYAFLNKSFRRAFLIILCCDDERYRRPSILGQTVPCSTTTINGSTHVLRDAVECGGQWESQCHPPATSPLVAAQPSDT
hERG (KCNH2), sequence (Q12809 whole entry): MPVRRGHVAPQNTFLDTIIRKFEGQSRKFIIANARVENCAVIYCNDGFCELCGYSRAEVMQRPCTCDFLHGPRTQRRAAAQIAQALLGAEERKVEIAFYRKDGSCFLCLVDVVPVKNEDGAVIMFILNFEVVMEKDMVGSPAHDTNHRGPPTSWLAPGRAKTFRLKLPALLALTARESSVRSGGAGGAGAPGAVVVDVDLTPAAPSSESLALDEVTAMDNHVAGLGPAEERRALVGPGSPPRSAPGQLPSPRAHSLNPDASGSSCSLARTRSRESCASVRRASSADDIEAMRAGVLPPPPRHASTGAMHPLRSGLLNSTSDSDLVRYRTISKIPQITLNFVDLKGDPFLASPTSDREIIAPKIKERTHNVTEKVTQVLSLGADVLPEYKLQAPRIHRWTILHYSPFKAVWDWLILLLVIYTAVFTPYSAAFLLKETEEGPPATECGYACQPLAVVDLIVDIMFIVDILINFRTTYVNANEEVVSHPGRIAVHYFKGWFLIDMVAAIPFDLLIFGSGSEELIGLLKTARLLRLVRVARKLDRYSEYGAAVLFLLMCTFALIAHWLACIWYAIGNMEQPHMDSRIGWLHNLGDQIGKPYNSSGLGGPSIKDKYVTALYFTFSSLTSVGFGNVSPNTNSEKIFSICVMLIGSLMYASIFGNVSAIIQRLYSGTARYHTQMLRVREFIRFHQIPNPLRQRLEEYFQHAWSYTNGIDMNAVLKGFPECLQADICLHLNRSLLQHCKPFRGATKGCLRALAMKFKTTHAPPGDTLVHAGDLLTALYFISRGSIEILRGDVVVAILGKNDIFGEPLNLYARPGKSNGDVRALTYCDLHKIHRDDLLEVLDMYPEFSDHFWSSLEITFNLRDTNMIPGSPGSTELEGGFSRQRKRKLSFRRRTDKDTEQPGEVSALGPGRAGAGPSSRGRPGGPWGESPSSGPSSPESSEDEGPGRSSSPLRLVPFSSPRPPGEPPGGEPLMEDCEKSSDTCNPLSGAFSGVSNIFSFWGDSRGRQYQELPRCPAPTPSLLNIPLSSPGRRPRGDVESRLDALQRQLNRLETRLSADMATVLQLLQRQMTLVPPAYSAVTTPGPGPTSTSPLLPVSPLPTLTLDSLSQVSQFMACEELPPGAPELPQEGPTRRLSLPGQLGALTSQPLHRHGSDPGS
Voltage-gated inwardly rectifying potassium channel KCNH2, sequence (Q12809 whole entry, the tested form may be a part): as the sequence (Q12809 whole entry) above

As to `Cc1oc(=O)oc1COC(=O)C(C)(C)c1ccc(CN2CCC(COC(=O)c3c4n(c5ccccc35)CCCO4)CC2)cc1`, in the series on Rattus norvegicus [1], the F was found to be 16%. Also, the “beta t1/2” value in the series on Rattus norvegicus [2] stood at 1.2 h. Further, the time to peak (Tmax) with Rattus norvegicus [3] amounted to 0.5 h. Moreover, in the series with Rattus norvegicus [4], the Cmax was 817 ng/mL. Moreover, the AUC in the series on Rattus norvegicus [5] came out at 1206 ng·h/mL. Besides, the logD in series [6] worked out at 2.2.
For the compound `Cn1cc(C(=O)OCC2CCN(CCNS(C)(=O)=O)CC2)c2ccccc21`, in series [7], affinity was put at a Ki of 0.0398 nM. For the same compound, the negative-log Kb (pKb) in series [8] turned out to be 8.7.
As for `CC(C)(C(=O)O)c1ccc(CN2CCC(COC(=O)c3c4n(c5ccccc35)CCCO4)CC2)cc1`, the remaining at 1 h, 2 µM in series [9] is less than 0.1%. In [10], this compound had a bioavailability of 3%. Also, in series [11], the half-life was 6.07 h. The Tmax in series [12] was 0.2 h. In series [13], the Cmax worked out at 130 ng/mL. In the series with Rattus norvegicus [14], this compound came in with an AUC of 285 ng·h/mL. For the same compound, the IC50 in [15] turned out to be 69000 nM. On hERG (KCNH2), this compound gave an inhibition at 100 µM of 55.8%. In series [7], this compound showed a Ki of 0.126 nM. The pKb in series [8] is 8.6. Also, the logD in series [6] is -1.2.
On to `CCCCN1CCC(CNC(=O)c2c3n(c4ccccc24)CCCO3)CC1` [PIBOSEROD], for which affinity in series [7] was put at a Ki of 0.1 nM. Also, the pKb in series [8] came to 9.1.
As for `CC(C)(C)c1ccc(CN2CCC(COC(=O)c3c4n(c5ccccc35)CCCO4)CC2)cc1`, in the series on Rattus norvegicus [1], the F is reported as 1%. In series [10], this compound returned a bioavailability of 6%. Moreover, in the series with Rattus norvegicus [2], the “beta t1/2” value stood at 19.83 h. In series [11], the half-life was 26.8 h. In addition, the Tmax in the series on Rattus norvegicus [3] was 1.33 h; in series [12], 5.67 h. Besides, the Cmax with Rattus norvegicus [4] was 13 ng/mL; in series [13], 33 ng/mL. For the same compound, the figures for the AUC in the series on Rattus norvegicus [5] and with Rattus norvegicus [14] were 127 ng·h/mL and 533 ng·h/mL, respectively. Moreover, in [6], the logD is 2.4.
